Assay results: publication PMC8153786 (ACS Omega, 2021)
Where two headings read alike, the source gives them in different places.

Legend:
bovine serum albumin = settings: BSA–flavonol interactions ref 69; cited from earlier work
hCCL2-WT = hCCL2-WT (Homo sapiens, UniProt P13500); test: Flavonol fluorescence quenching titration of hCCL2-WT; type: binding; settings: for quenching constant (Kq) / number of binding sites: hCCL2-WT; for quenching constant (Kq): Stern–Volmer, 25 °C, 50 μM protein; for number of binding sites: double-logarithmic plot
How it was run: (§1)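 Each CCL2 variant (WT dimer or monomer, E. coli BL21(DE3)-expressed) was held at 50 μM and titrated with 10–100 μM flavonol from a 20 mM DMSO stock, at 25 °C. Trp W59 was excited at 295 nm and emission read at 300–450 nm, slits 5 nm. Buffer-only additions served as controls; runs in triplicate. Ksv and Kq came from Stern–Volmer analysis; Ka and n from a double-logarithmic plot, nonlinear regression and Scatchard analysis.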

mCCL2-M = mCCL2-M (Mus musculus, UniProt P10148, P31A); test: Flavonol fluorescence quenching titration of mCCL2 monomer; type: binding, murine; settings: for quenching constant (Kq): Stern–Volmer, 50 μM protein
How it was run: as §1

mCCL2-WT [1] = molecular target: T1, mCCL2-WT (Mus musculus, UniProt P10148); test: Flavonol fluorescence quenching titration of mCCL2-WT; type: binding, murine; settings: for quenching constant (Kq) / number of binding sites: mCCL2-WT; for quenching constant (Kq): Stern–Volmer, 25 °C, 50 μM protein; for number of binding sites: double-logarithmic plot
How it was run: as §1

hCCL2-M = hCCL2-M (Homo sapiens, UniProt P13500, P31A); test: Flavonol fluorescence quenching titration of hCCL2 monomer; type: binding; settings: for quenching constant (Kq) / number of binding sites: hCCL2-M (monomer); for quenching constant (Kq): Stern–Volmer, 25 °C, 50 μM protein; for number of binding sites: double-logarithmic plot
How it was run: as §1

mCCL2-WT [2] = molecular target: T1, mCCL2-WT; test: 1H–15N HSQC NMR titration, chemical shift perturbation; type: binding, murine; settings: mCCL2-WT 100 μM, protein/flavonol 1:5, comparison among the three flavonols
How it was run: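 15N-labelled WT murine protein, expressed in E. coli BL21(DE3), at 100 μM in 50 mM Na2HPO4/50 mM NaCl, pH 6.0. 1H–15N HSQC spectra recorded at 500 MHz and 25 °C. Flavonol from a 20 mM DMSO stock was added stepwise up to protein/ligand 1:5. Per-residue CSP was calculated from combined ΔδH and ΔδN.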

canine distemper virus = settings: comparison with morin ref 67; cited from earlier work
[3] = mCCL2-M (monomer), double-logarithmic plot

hCCL2-M, sequence (P13500 24-99 P31A): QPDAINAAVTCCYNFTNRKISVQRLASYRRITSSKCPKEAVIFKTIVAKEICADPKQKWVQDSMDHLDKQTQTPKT
hCCL2-WT, sequence (P13500 24-99): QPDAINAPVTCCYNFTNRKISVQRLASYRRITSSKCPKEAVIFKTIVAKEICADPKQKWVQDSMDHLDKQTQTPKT
mCCL2-M, sequence (P10148 24-148 P31A): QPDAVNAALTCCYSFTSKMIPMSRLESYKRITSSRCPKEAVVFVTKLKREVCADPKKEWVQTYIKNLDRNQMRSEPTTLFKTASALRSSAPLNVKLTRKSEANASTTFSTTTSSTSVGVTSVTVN
T1 sequence (P10148 24-148): as the sequence (P10148 24-148 P31A) above, with A8P counted along it

SMILES | binding constants (Ka) (bovine serum albumin) | Kd (hCCL2-WT) | quenching constant (Kq) (hCCL2-WT) | number of binding sites (hCCL2-WT) | Kd (mCCL2-M) | quenching constant (Kq) (mCCL2-M; mCCL2-M (monomer), 25 °C) | Kd (mCCL2-WT [1]) | quenching constant (Kq) (mCCL2-WT [1]) | number of binding sites (mCCL2-WT [1]) | Kd (hCCL2-M) | quenching constant (Kq) (hCCL2-M) | number of binding sites (hCCL2-M) | perturbation of resonances in CSP maps (mCCL2-WT [2]) | Kd (mCCL2-M; dissociation constant (Kd), mCCL2-M (monomer), double-logarithmic plot, 25 °C) | number of binding sites (mCCL2-M; [3]) | inhibitory activity (canine distemper virus)
O=c1c(O)c(-c2ccccc2)oc2cc(O)cc(O)c12 [galangin, reference compound] | 643000 L/mol |  |  |  |  |  |  |  |  |  |  |  |  |  |  | 
O=c1c(O)c(-c2ccc(O)cc2)oc2cc(O)cc(O)c12 [kaempferol, 3,5,7-trihydroxy-2-(4-hydroxyphenyl)chromen-4-one] | 2.57e+06 L/mol | 26 ± 5 µM | 5.2 × 10^12 m^–1 s^–1 | 1.1 ± 0.1 | 26 ± 5 µM | 5.1 × 10^12 m^–1 s^–1 | 24 ± 6 µM | 5.0 × 10^12 m^–1 s^–1 | 1.1 ± 0.2 | 25 ± 4 µM | 5.3 × 10^12 m^–1 s^–1 | 1.1 ± 0.1 | the least |  |  | 
O=c1c(O)c(-c2cc(O)c(O)c(O)c2)oc2cc(O)cc(O)c12 [myricetin, 3,5,7-trihydroxy-2-(3,4,5-trihydroxyphenyl)chromen-4-one] | 4.9e+08 L/mol | 0.38 ± 0.04 µM | 5.8 × 10^12 m^–1 s^–1 | 1.3 ± 0.2 |  | 6.3 × 10^12 m^–1 s^–1 | 0.42 ± 0.03 µM | 6.1 × 10^12 m^–1 s^–1 | 1.1 ± 0.2 | 0.43 ± 0.02 µM | 6.2 × 10^12 m^–1 s^–1 | 1.2 ± 0.2 | largest perturbation of resonances | 0.4 ± 0.03 µM | 1.2 ± 0.1 | 
O=c1c(O)c(-c2ccc(O)c(O)c2)oc2cc(O)cc(O)c12 [quercetin, 2-(3,4-dihydroxyphenyl)-3,5,7-trihydroxychromen-4-one] | 3.65e+07 L/mol | 3.5 ± 0.7 µM | 4.2 × 10^12 m^–1 s^–1 | 1.1 ± 0.1 | 3.7 ± 0.4 µM | 5.7 × 10^12 m^–1 s^–1 | 3.9 ± 0.5 µM | 4.3 × 10^12 m^–1 s^–1 | 1.2 ± 0.2 | 3.6 ± 0.5 µM | 5.4 × 10^12 m^–1 s^–1 | 1.2 ± 0.1 |  |  | 1.1 ± 0.2 | higher inhibitory activity than morin
